This is an account of results in paper PMC11913021 (Journal of Medicinal Chemistry, 2024).

Residue numbers refer to the chain shown, from its start. Several values for one entry are separate records, joined by “and”; a condition that tells them apart may be missing. Identical values can stand only once.

Common to all, as to type: cell-based
Test [1] has as its target T1, F789A mutant PLD1 (Homo sapiens, UniProt Q13393, F827A).
T1 sequence (Q13393 1-1036 isoform Q13393-2 F789A): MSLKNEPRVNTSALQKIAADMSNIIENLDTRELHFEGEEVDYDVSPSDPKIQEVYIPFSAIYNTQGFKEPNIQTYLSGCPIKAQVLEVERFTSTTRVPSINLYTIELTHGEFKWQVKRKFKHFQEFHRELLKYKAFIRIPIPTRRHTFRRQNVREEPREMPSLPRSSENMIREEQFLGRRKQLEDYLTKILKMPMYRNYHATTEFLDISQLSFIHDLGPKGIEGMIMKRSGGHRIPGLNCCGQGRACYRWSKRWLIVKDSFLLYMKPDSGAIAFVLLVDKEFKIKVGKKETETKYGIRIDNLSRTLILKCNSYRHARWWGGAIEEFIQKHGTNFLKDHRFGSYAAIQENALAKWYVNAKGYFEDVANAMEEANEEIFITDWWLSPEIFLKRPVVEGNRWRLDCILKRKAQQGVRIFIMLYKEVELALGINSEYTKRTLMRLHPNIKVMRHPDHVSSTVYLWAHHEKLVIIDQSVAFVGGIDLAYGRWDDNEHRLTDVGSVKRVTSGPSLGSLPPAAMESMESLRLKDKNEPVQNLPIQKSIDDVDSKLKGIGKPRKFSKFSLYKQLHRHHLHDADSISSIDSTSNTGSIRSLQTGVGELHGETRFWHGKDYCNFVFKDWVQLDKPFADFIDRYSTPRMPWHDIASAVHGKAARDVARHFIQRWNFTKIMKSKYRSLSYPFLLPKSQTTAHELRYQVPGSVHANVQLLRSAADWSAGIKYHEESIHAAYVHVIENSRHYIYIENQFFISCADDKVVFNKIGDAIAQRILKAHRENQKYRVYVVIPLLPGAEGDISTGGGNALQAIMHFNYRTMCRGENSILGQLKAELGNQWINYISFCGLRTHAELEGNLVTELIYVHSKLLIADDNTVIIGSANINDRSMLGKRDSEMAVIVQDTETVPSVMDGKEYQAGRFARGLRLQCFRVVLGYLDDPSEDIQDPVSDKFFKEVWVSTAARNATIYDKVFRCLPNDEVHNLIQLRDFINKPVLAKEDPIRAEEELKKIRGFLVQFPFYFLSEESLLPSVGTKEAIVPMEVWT
The test is described as follows: PLD activity assay in F789A mutant PLD1-transfected cells.

Test [2] concerns A549 cells. Briefly: WST-1 cell viability assay, A549. Particulars: read-out: IC50 of viability; A549, WST-1, 48 h. The gist of the method: (§1)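 Cells grown in DMEM or RPMI 1640 with 10% FBS and 1% penicillin/streptomycin at 37 °C, 5% CO2. Seeded at 5 × 10^3 cells/well and held 24 h at 37 °C, then exposed to test compound for 48 h. WST-1 absorbance was read at 450 nm, in triplicate. IC50 was taken as the concentration giving 50% growth inhibition versus control.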
(Tetrazolium dyes change colour on reduction, which living cells bring about.)

Test [3] deals with Calu6 lung cancer cells. The test is described as follows: WST-1 cell viability assay, Calu6. The note with it: read-out: IC50 of viability; Calu6, WST-1, 48 h. The gist of the method: as §1
For test [4], the system named is A549 cells. The test is described as follows: IncuCyte cell growth and death assay. The note with it: time-dependent.
Test [5] has as its system CD24, CD47, PD-L1, CRT. The test is described as follows: Flow cytometry of “don’t eat-me” and “eat-me” signals in A549 cells. (In flow cytometry, cells or beads pass a laser one at a time.)
Test [6] deals with T2, wild-type PLD1 (Homo sapiens, UniProt Q13393).
T2 sequence (Q13393 1-1036 isoform Q13393-2): T1 sequence (Q13393 1-1036 isoform Q13393-2 F789A) with A789F
Briefly: PLD activity assay in wild-type PLD1-transfected cells.

For the substance “N-(3,5-Bis(trifluoromethyl)phenyl)-3-(1H-indol-3-yl)propanamide [3r]”, the PLD activity result in test [1] was “did not significantly inhibit”. The IC50 in test [2] is 18 µM and 18.4 µM. The IC50 in test [3] came out at 19 µM. Moreover, in test [4], the “death of A549 cells” value is “increased” and the “proliferation of A549 cells” value is recorded as “significantly suppressed”. In test [5], the “expression of “don’t eat-me” signals” value was “reduced” and the “expression of “eat-me” signals” value is listed as “enhanced”. In addition, in test [6], the PLD activity entry is given as “significantly suppressed”.

A word on the IC50: it is the concentration needed to halve the response being measured.
